Data set [1] can be described thus: Mutagenic activity in Salmonella typhimurium TA97a assessed as increase in number of revertants at 0.002 ug/plate by Ames test absence of S9 fraction (Rvb=146+/- 8). The class given is toxicity. Conditions: salmonella enterica subsp. enterica serovar typhimurium. The gist of the method: (§1)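 Microsuspension Ames test, with and without rat liver S9 mix. The S9 is from male Sprague-Dawley rats given Aroclor 1254 (26 mg/mL protein); the final mix is 4% S9, 10 mM G6P and 8 mM NADP. Triplicate plates are incubated 48 h at 37 °C and colonies counted automatically. Values are mean ± SD revertants per plate, tested against spontaneous revertants (Rvb) by Dunnett test.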
(The Ames test uses bacterial strains that need an amino acid and regain growth without it when mutated back.)

A short description of data set [2]: Mutagenic activity in Salmonella typhimurium TA98 assessed as increase in number of revertants at 60 ug/plate by Ames test absence of S9 fraction (Rvb=22+/- 4). It counts as toxicity. Conditions: salmonella enterica subsp. enterica serovar typhimurium. In outline:
as §1

A short description of data set [3]: Mutagenic activity in Salmonella Typhimurium TA98 assessed as increase in number of revertants at 80 ug/plate by Ames test absence of S9 fraction (Rvb=22+/- 4). It counts as toxicity. Conditions: salmonella enterica subsp. enterica serovar typhimurium. In outline: as §1
Data set [4] can be described thus: Mutagenic activity in Salmonella typhimurium TA100 assessed as increase in number of revertants at 40 ug/plate by Ames test presence of S9 fraction (Rvb=124+/-13). To be noted: salmonella enterica subsp. enterica serovar typhimurium. It counts as toxicity. The gist of the method:
as §1

Data set [5] is described as follows: Mutagenic activity in Salmonella Typhimurium TA102 assessed as increase in number of revertants at 60 ug/plate by Ames test absence of S9 fraction (Rvb=290+/-10). The class given is toxicity. To be noted: salmonella enterica subsp. enterica serovar typhimurium. In outline: as §1
Data set [6] is described as follows: Mutagenic activity in Salmonella Typhimurium TA102 assessed as increase in number of revertants at 60 ug/plate by Ames test presence of S9 fraction (Rvb=369+/-34). The class given is toxicity. To be noted: salmonella enterica subsp. enterica serovar typhimurium. The gist of the method: as §1
The nature of data set [7]: Mutagenic activity in Salmonella typhimurium TA98 assessed as increase in number of revertants at 60 ug/plate by Ames test presence of S9 fraction (Rvb=34+/- 4). The class given is toxicity. To be noted: salmonella enterica subsp. enterica serovar typhimurium. In outline:
as §1

The nature of data set [8]: Mutagenic activity in Salmonella Typhimurium TA100 assessed as increase in number of revertants at 60 ug/plate by Ames test presence of S9 fraction (Rvb=124+/-13). Conditions: salmonella enterica subsp. enterica serovar typhimurium. The class given is toxicity. The gist of the method: as §1
For data set [9], the system named is CHO. Nature of the data set: Cytotoxicity activity against CHO cells assessed as cell viability after 24 hrs by WST1 test. Conditions: chinese hamster. It counts as cell-based, Cricetulus griseus. The gist of the method:
(§2)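 CHO-K1 cells in McCoy's 5A with 10% fetal calf serum are seeded and incubated overnight at 37 °C, 5% CO2. A range of compound concentrations is added in triplicate cultures (final DMSO below 0.2%) for 2 or 24 h. Cells are washed three times in PBS, then given 10% WST1 in medium for 30 min. Viability is read as absorbance at 450 nm.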
In general terms: Tetrazolium assays rely on reduction of a dye to a coloured formazan, in cell work by metabolically active cells.

Data set [10] is described as follows: Mutagenic activity in Salmonella Typhimurium TA102 assessed as increase in number of revertants at 40 ug/plate by Ames test absence of S9 fraction (Rvb=290+/-10). The class given is toxicity. To be noted: salmonella enterica subsp. enterica serovar typhimurium. In outline: as §1
Data set [11] is described as follows: Mutagenic activity in Salmonella Typhimurium TA102 assessed as increase in number of revertants at 40 ug/plate by Ames test presence of S9 fraction (Rvb=369+/-34). To be noted: salmonella enterica subsp. enterica serovar typhimurium. The class given is toxicity. In outline: as §1
Data set [12] in a line: Mutagenic activity in Salmonella Typhimurium TA97a assessed as increase in number of revertants at 40 ug/plate by Ames test absence of S9 fraction (Rvb=146+/- 8). Conditions: salmonella enterica subsp. enterica serovar typhimurium. It counts as toxicity. In outline:
as §1

Data set [13] is described as follows: Cytotoxicity activity against CHO cells assessed as cell viability after 2 hrs by WST1 test. It counts as cell-based, Cricetulus griseus. To be noted: chinese hamster, read-out: Activity. In outline:
as §2

The nature of data set [14]: Mutagenic activity in Salmonella Typhimurium TA102 assessed as increase in number of revertants at 100 ug/plate by Ames test presence of S9 fraction (Rvb=369+/-34). It counts as toxicity. To be noted: salmonella enterica subsp. enterica serovar typhimurium. The gist of the method:
as §1

Data set [15] is described as follows: Mutagenic activity in Salmonella Typhimurium TA97a assessed as increase in number of revertants at 80 ug/plate by Ames test absence of S9 fraction (Rvb=146+/- 8). The class given is toxicity. Conditions: salmonella enterica subsp. enterica serovar typhimurium. The gist of the method:
as §1

The nature of data set [16]: Mutagenic activity in Salmonella Typhimurium TA98 assessed as increase in number of revertants at 100 ug/plate by Ames test presence of S9 fraction (Rvb=34+/- 4). It counts as toxicity. Conditions: salmonella enterica subsp. enterica serovar typhimurium. The gist of the method:
as §1

The nature of data set [17]: Mutagenic activity in Salmonella Typhimurium TA98 assessed as increase in number of revertants at 100 ug/plate by Ames test absence of S9 fraction (Rvb=22+/- 4). It counts as toxicity. To be noted: salmonella enterica subsp. enterica serovar typhimurium. The gist of the method:
as §1

Data set [18] in a line: Mutagenic activity in Salmonella typhimurium TA100 assessed as increase in number of revertants at 60 ug/plate by Ames test absence of S9 fraction (Rvb=108+/-5). It counts as toxicity. Conditions: salmonella enterica subsp. enterica serovar typhimurium. The gist of the method:
as §1

Data set [19] in a line: Mutagenic activity in Salmonella Typhimurium TA102 assessed as increase in number of revertants at 100 ug/plate by Ames test absence of S9 fraction (Rvb=290+/-10). Conditions: salmonella enterica subsp. enterica serovar typhimurium. It counts as toxicity. In outline:
as §1

A short description of data set [20]: Mutagenic activity in Salmonella typhimurium TA102 assessed as increase in number of revertants at 80 ug/plate by Ames test presence of S9 fraction (Rvb=369+/-34). It counts as toxicity. To be noted: salmonella enterica subsp. enterica serovar typhimurium. In outline: as §1
Data set [21] is described as follows: Mutagenic activity in Salmonella Typhimurium TA97a assessed as increase in number of revertants at 40 ug/plate by Ames test presence of S9 fraction (Rvb=154+/-18). Conditions: salmonella enterica subsp. enterica serovar typhimurium. It counts as toxicity. The gist of the method:
as §1

A short description of data set [22]: Mutagenic activity in Salmonella Typhimurium TA102 assessed as increase in number of revertants at 80 ug/plate by Ames test absence of S9 fraction (Rvb=290+/-10). It counts as toxicity. Conditions: salmonella enterica subsp. enterica serovar typhimurium. In outline:
as §1

Data set [23] is described as follows: Mutagenic activity in Salmonella Typhimurium TA97a assessed as increase in number of revertants at 100 ug/plate by Ames test presence of S9 fraction (Rvb=154+/-18). Conditions: salmonella enterica subsp. enterica serovar typhimurium. The class given is toxicity. The gist of the method: as §1
Data set [24] in a line: Mutagenic activity in Salmonella Typhimurium TA98 assessed as increase in number of revertants at 80 ug/plate by Ames test presence of S9 fraction (Rvb=34+/- 4). It counts as toxicity. Conditions: salmonella enterica subsp. enterica serovar typhimurium. The gist of the method: as §1
Data set [25] is described as follows: Mutagenic activity in Salmonella typhimurium TA98 assessed as increase in number of revertants at 40 ug/plate by Ames test presence of S9 fraction (Rvb=34+/- 4). Conditions: salmonella enterica subsp. enterica serovar typhimurium. The class given is toxicity. The gist of the method:
as §1

Data set [26] is described as follows: Mutagenic activity in Salmonella typhimurium TA98 assessed as increase in number of revertants at 40 ug/plate by Ames test absence of S9 fraction (Rvb=22+/- 4). It counts as toxicity. To be noted: salmonella enterica subsp. enterica serovar typhimurium. In outline: as §1
Data set [27] is described as follows: Mutagenic activity in Salmonella typhimurium TA100 assessed as increase in number of revertants at 80 ug/plate by Ames test absence of S9 fraction (Rvb=108+/-5). The class given is toxicity. Conditions: salmonella enterica subsp. enterica serovar typhimurium. In outline:
as §1

The nature of data set [28]: Mutagenic activity in Salmonella typhimurium TA97a assessed as increase in number of revertants at 60 ug/plate by Ames test absence of S9 fraction (Rvb=146+/- 8). The class given is toxicity. Conditions: salmonella enterica subsp. enterica serovar typhimurium. The gist of the method: as §1
Data set [29] can be described thus: Mutagenic activity in Salmonella Typhimurium TA97a assessed as increase in number of revertants at 100 ug/plate by Ames test absence of S9 fraction (Rvb=146+/- 8). It counts as toxicity. Conditions: salmonella enterica subsp. enterica serovar typhimurium. In outline: as §1
The nature of data set [30]: Mutagenic activity in Salmonella typhimurium TA100 assessed as increase in number of revertants at 100 ug/plate by Ames test presence of S9 fraction (Rvb=124+/-13). It counts as toxicity. Conditions: salmonella enterica subsp. enterica serovar typhimurium. The gist of the method: as §1
Data set [31] in a line: Mutagenic activity in Salmonella typhimurium TA97a assessed as increase in number of revertants at 80 ug/plate by Ames test presence of S9 fraction (Rvb=154+/-18). Conditions: salmonella enterica subsp. enterica serovar typhimurium. It counts as toxicity. In outline: as §1
Data set [32] can be described thus: Mutagenic activity in Salmonella Typhimurium TA100 assessed as increase in number of revertants at 80 ug/plate by Ames test presence of S9 fraction (Rvb=124+/-13). Conditions: salmonella enterica subsp. enterica serovar typhimurium. It counts as toxicity. The gist of the method: as §1
The nature of data set [33]: Mutagenic activity in Salmonella Typhimurium TA100 assessed as increase in number of revertants at 100 ug/plate by Ames test absence of S9 fraction (Rvb=108+/-5). To be noted: salmonella enterica subsp. enterica serovar typhimurium.
A short description of data set [34]: Mutagenic activity in Salmonella typhimurium TA97a assessed as increase in number of revertants at 60 ug/plate by Ames test presence of S9 fraction (Rvb=154+/-18). Conditions: salmonella enterica subsp. enterica serovar typhimurium. The class given is toxicity. The gist of the method: as §1
The nature of data set [35]: Mutagenic activity in Salmonella Typhimurium TA100 assessed as increase in number of revertants at 40 ug/plate by Ames test absence of S9 fraction (Rvb=108+/-5). The class given is toxicity. Conditions: salmonella enterica subsp. enterica serovar typhimurium. The gist of the method:
as §1

For `COc1ccc2nc3cc(Cl)ccc3c(NCCCNCCCl)c2c1`, the Activity in data set [1] is recorded as 1287.

With `C=C[C@@H]1C2=CCOC(=O)C2=CO[C@H]1O[C@@H]1O[C@H](CO)[C@@H](O)[C@H](O)[C@H]1O` [GENTIOPICROSIDE], the Activity in data set [2] came to 22; in data set [3], 26; in data set [4], 119; in [5], 378; in [6] it was 385; in data set [7], 29. Besides, the Activity in data set [8] is 116; in data set [9], “Non-toxic”; in data set [10], 368; in data set [11] it was 376; in data set [12], 188; in [14] it was 385. The Activity in [15] amounted to 180; in [16] it was 31; in data set [17], 26; in data set [18] it was 135; in data set [19] it was 392; in data set [20], 413. Moreover, the Activity in [21] is reported as 274; in [22], 395; in [23], 173; in data set [24], 28; in [25], 32; in data set [26], 19. Besides, the Activity in [27] is given as 138; in data set [28] it was 174; in [29] it was 180; in data set [30] it was 138; in data set [31], 178; in data set [32] it was 140. Moreover, the Activity in [33] is on record as 136; in [34] it was 186; in data set [35], 117. Further, the viability at 2 h in [13] was determined as 95%.

For the origin of these results see ChEMBL document CHEMBL1154886, “DNA-damaging, mutagenic, and clastogenic activities of gentiopicroside isolated from Cephalaria kotschyi roots” (J Nat Prod, 2010).
